According to ChEMBL document CHEMBL2331340, “Novel antitumor indolizino[6,7-b]indoles with multiple modes of action: DNA cross-linking and topoisomerase I and II inhibition” (J Med Chem, 2013):
Activity calls are given as the source filed them. No cut-off for these calls is given here.

What was measured:
[1] = tested on: PC-3; experiment: Cytotoxicity against human PC3 cells after 72 hrs by Alamar blue assay; assay type: functional, cell-based; settings: PC-3, 72 h
Procedure, shortened: (§1)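 Cells exposed to compound for 72 h, then Alamar blue added with a further 10−12 h at 37 °C and a spectrophotometric read. IC50 from six or seven concentrations by median-effect analysis; mean ± STDEV, n = 3. CL141T is a line derived from a patient lung tumor passaged as a SCID mouse xenograft.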

[2] = tested on: MES-SA; experiment: Resistance factor, ratio of IC50 for human MES-SA/Dx5 cells to IC50 for human MES-SA cells; assay type: functional
[3] = Cell cycle arrest in human CL141T cells assessed as accumulation at S phase at 1 x IC50 to 2 x IC50 after 24 hrs by propidium iodide staining-based FACS flow cytometric analysis; assay type: functional
Procedure, shortened: (§2)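 CL141T cells treated at 0.5-, 1- and 2-fold IC50 for 24, 48 and 72 h. Cells fixed in ice-cold 70% EtOH, then stained with 4 μg/mL propidium iodide in PBS with 1% Triton X-100 and 0.1 mg/mL RNase A. Phase distribution from flow cytometry DNA histograms; sub-G1 fraction scored as well.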

[4] = tested on: A549; experiment: Cytotoxicity against human A549 cells after 72 hrs by Alamar blue assay; assay type: functional, cell-based; settings: A549, 72 h; procedure, shortened: as §1
[5] = Cytotoxicity against human H460 cells after 72 hrs by Alamar blue assay; assay type: functional, cell-based; settings: NCI-H460, 72 h; procedure, shortened: as §1
[6] = tested on: Escherichia coli; experiment: Induction of Escherichia coli pEGFP-N1 DNA interstrand cross-linking at 1 to 10 uM after 2 hrs by alkaline agarose gel shift assay
Procedure, shortened: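 Plasmid pEGFP-N1 DNA (1500 ng) incubated with compound at 1, 5 and 10 μM in 3 mM NaCl/1 mM sodium phosphate pH 7.4/1 mM EDTA, 2 h at 37 °C. DNA then BamHI-linearized, EtOH-precipitated, denatured in 0.5 N NaOH/10 mM EDTA, run on 0.8% alkaline agarose at 4 °C (18 V, 22 h), stained with ethidium bromide.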

[7] = tested on: HCT-116; experiment: Cytotoxicity against human HCT116 cells after 72 hrs by Alamar blue assay; assay type: functional, cell-based; settings: HCT-116, 72 h; procedure, shortened: as §1
[8] = Cell cycle arrest in human CL141T cells assessed as accumulation at G2/M phase at 2 x IC50 after 24 hrs by propidium iodide staining-based FACS flow cytometric analysis; assay type: functional; procedure, shortened: as §2
[9] = tested on: MX1; experiment: Cytotoxicity against human MX1 cells after 72 hrs by SRB assay; assay type: functional, cell-based; settings: MX1, 72 h
[10] = Cytotoxicity against human KB-VIN10 cells after 72 hrs by Alamar blue assay; settings: KB-VIN10, 72 h
[11] = Cytotoxicity against human OECM1 cells after 72 hrs by Alamar blue assay; assay type: functional, cell-based; settings: OECM1, 72 h; procedure, shortened: as §1
[12] = tested on: HT-29; experiment: Cytotoxicity against human HT-29 cells after 72 hrs by Alamar blue assay; assay type: functional, cell-based; settings: HT-29, 72 h; procedure, shortened: as §1
[13] = Cell cycle arrest in human CL141T cells assessed as accumulation at G2/M phase at 0.5 x IC50 to 1 x IC50 after 48 to 72 hrs by propidium iodide staining-based FACS flow cytometric analysis; assay type: functional; procedure, shortened: as §2
[14] = Cell cycle arrest in human CL141T cells assessed as accumulation at G1 phase at 1 x IC50 to 2 x IC50 after 24 hrs by propidium iodide staining-based FACS flow cytometric analysis; assay type: functional; procedure, shortened: as §2
[15] = tested on: NCI-H460; experiment: Induction of apoptosis in human H460 cells assessed as increase in apoptotic cells at IC50 after 24 hrs by annexin V-FITC/propidium iodide staining-based FACS flow cytometric analysis (reference value: 4.1%); assay type: functional
[16] = tested on: CCRF-CEM; experiment: Cytotoxicity against human CCRF-CEM cells after 72 hrs by XTT assay; assay type: functional, cell-based
Procedure, shortened: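 CCRF-CEM T-ALL cells incubated with compound for 72 h. XTT with phenazine methosulfate then added for 6 h at 37 °C, absorbance read at 450 and 630 nm. IC50 from six or seven concentrations by median-effect analysis; mean ± STDEV, n = 3.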

[17] = Cell cycle arrest in human CL141T cells assessed as accumulation at sub-G1 phase at 0.5 x IC50 to 2 x IC50 after 72 hrs by propidium iodide staining-based FACS flow cytometric analysis; assay type: functional; procedure, shortened: as §2
[18] = Resistance factor, ratio of IC50 for human KB-VIN10 cells to IC50 for human KB cells; assay type: functional
[19] = tested on: NCI-H460; experiment: Induction of apoptosis in human H460 cells assessed as increase in cleaved caspase 7 expression at IC50 after 24 to 72 hrs by Western blotting analysis; assay type: functional, cell-based
Procedure, shortened: (§3)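 H460 cells treated at IC50 for 24 and 72 h. Lysate proteins separated by SDS-PAGE and blotted to nitrocellulose, blocked in 5% milk/PBST. Primary antibodies to caspase-3, caspase-7, PARP (full-length and cleaved) and β-actin applied for 1 h at room temperature or overnight at 4 °C; HRP secondary with ECL detection.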

[20] = tested on: Mus musculus; experiment: Toxicity in nude mouse xenografted with human A549 cells assessed as body weight loss at 25 mg/kg, iv qd administered 4 days measured for 20 days; assay type: organism-based; design: dose 25 mg/kg, route intravenous; settings: in vivo, 480 h
[21] = Cytotoxicity against human MES-SA cells after 72 hrs by Presto Blue assay; assay type: functional, cell-based
Procedure, shortened: (§4)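 MES-SA and doxorubicin-resistant MES-SA/dx5 cells exposed for 72 h, then PrestoBlue added for 3 h at 37 °C, absorbance read at 570 and 600 nm. IC50 by median-effect analysis of six or seven concentrations; mean ± STDEV of three to six independent experiments.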

[22] = Cytotoxicity against human HEL299 cells; assay type: cell-based; settings: HEL 299
[23] = Half life in rat plasma at 1 to 10 ug/mL after 1 to 4 hrs by HPLC analysis; assay type: ADME, cell-free
Procedure, shortened: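 Rat plasma spiked at 1 and 10 μg/mL and held 1, 2, 3 and 4 h at room temperature. Protein precipitated with acetonitrile containing 10 μg/mL propyl paraben internal standard, centrifuged, filtered. Analysed by reversed-phase C18 HPLC in acetonitrile/10 mM NaH2PO4 pH 4.5 (32:68). Stability given as mean relative error, at least three replicates per concentration.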

[24] = tested on: NCI-H460; experiment: Induction of apoptosis in human H460 cells assessed as increase in cleaved caspase 3 expression at IC50 after 24 to 72 hrs by Western blotting analysis; assay type: functional, cell-based; procedure, shortened: as §3
[25] = tested on: NCI-H460; experiment: Induction of apoptosis in human H460 cells assessed as increase in cleaved PARP expression at IC50 after 24 to 72 hrs by Western blotting analysis; assay type: functional, cell-based; procedure, shortened: as §3
[26] = tested on: A549; experiment: Antitumor activity against human A549 cells xenografted in nude mouse assessed as tumor growth inhibition at 25 mg/kg, iv qd administered 4 days measured on day 20 relative to vehicle-treated control; assay type: functional; settings: read-out: TGI
[27] = tested on: NCI-H460; experiment: Induction of apoptosis in human H460 cells assessed as increase in apoptotic cells at IC50 after 72 hrs by annexin V-FITC/propidium iodide staining-based FACS flow cytometric analysis (reference value: 9.29%); assay type: functional
[28] = tested on: KB; experiment: Cytotoxicity against human KB cells after 72 hrs by Alamar blue assay
[29] = Cytotoxicity against human MES-SA/Dx5 cells after 72 hrs by Presto Blue assay; assay type: functional, cell-based; settings: MES-SA/Dx5, 72 h; procedure, shortened: as §4

Question: Which results are given for `Cc1c(CO)c(CO)c2n1Cc1c(c3ccccc3n1C)C2`?
Answer: IC50 [1]: 610 nM; Ratio IC50 [2]: 0.52; Activity [3]: Active; IC50 [4]: 1140 nM; IC50 [5]: 380 nM; Activity [6]: Active; IC50 [7]: 1000 nM; Activity [8]: inactive; IC50 [9]: 220 nM; IC50 [10]: 1310 nM; IC50 [11]: 960 nM; IC50 [12]: 3350 nM; Activity [13]: Active; Activity [14]: Active; Activity [15]: 15.09%; IC50 [16]: 40 nM; Activity [17]: Active; Ratio IC50 [18]: 0.52; Activity [19]: Active; Activity [20]: Toxic; IC50 [21]: 240 nM; IC50 [22]: 2790 nM; half-life [23]: 12.4 h; Activity [24]: Active; Activity [25]: Active; inhibition in vivo at 25 mg/kg [26]: 50%; Activity [27]: 61.35%; IC50 [28]: 2510 nM; IC50 [29]: 120 nM
